Active and inactive are the calls of the source. No cut-off for these calls is given here.
Columns and labels:
Mesenchymal stem cells [1] = assay: Induction of osteogenesis differentiation in human Mesenchymal stem cells at 1 uM incubated for 21 days by Alizarin Red S staining-based microscopic analysis; format: functional, cell-based; conditions: time 21.0 day
Mesenchymal stem cells [2] = assay: Induction of adipogenesis differentiation in human Mesenchymal stem cells at 1 uM incubated for 21 days by […] staining-based microscopic analysis; format: functional, cell-based; conditions: time 21.0 day
[3] = target: T1, Peroxisome proliferator-activated receptor alpha (Homo sapiens, UniProt Q07869); assay: Agonist activity at human PPARalpha transfected in COS-7 cells assessed luciferase activity measured after 24 hrs by cell based luciferase transactivation assay; conditions: read-out: EC50
T1 sequence (Q07869 whole entry): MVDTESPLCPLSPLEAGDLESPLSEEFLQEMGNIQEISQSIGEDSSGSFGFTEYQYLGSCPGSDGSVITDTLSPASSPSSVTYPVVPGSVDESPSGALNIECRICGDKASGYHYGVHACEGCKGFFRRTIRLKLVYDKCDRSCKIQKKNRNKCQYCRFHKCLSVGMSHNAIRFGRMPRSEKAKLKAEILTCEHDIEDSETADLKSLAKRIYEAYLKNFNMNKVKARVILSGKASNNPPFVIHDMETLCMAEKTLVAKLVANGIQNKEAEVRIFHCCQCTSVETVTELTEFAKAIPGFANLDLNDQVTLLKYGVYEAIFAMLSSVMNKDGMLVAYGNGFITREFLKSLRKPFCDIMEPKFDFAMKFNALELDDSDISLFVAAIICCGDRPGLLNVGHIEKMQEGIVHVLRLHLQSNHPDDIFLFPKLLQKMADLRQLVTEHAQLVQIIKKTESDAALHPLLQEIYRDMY
Outline: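 Transient transfection of COS-7 cells with human PPARα, PPARγ or PPARδ plus luciferase reporter; constitutive Renilla luciferase also read. Three or more independent experiments in triplicate (N ≥ 9).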

[4] = target: T2, Peroxisome proliferator-activated receptor delta (Homo sapiens, UniProt Q03181); assay: Agonist activity at human PPARdelta transfected in COS-7 cells assessed luciferase activity measured after 24 hrs by cell based luciferase transactivation assay
T2 sequence (Q03181 whole entry): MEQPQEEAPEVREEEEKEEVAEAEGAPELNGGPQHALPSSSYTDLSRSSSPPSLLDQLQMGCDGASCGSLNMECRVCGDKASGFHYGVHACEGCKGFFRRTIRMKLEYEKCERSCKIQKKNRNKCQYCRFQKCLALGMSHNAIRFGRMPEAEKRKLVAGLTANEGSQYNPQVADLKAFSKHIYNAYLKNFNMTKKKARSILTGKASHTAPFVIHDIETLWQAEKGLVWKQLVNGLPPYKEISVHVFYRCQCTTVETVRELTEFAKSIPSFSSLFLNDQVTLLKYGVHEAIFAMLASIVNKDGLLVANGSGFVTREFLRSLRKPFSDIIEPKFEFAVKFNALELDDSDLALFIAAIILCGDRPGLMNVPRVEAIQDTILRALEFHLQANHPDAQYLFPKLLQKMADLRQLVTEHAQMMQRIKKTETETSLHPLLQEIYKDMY

[5] = target: T3, Peroxisome proliferator-activated receptor gamma (Homo sapiens, UniProt P37231); assay: Agonist activity at human PPARgamma transfected in COS-7 cells assessed luciferase activity measured after 24 hrs by cell based luciferase transactivation assay
T3 sequence (P37231 whole entry): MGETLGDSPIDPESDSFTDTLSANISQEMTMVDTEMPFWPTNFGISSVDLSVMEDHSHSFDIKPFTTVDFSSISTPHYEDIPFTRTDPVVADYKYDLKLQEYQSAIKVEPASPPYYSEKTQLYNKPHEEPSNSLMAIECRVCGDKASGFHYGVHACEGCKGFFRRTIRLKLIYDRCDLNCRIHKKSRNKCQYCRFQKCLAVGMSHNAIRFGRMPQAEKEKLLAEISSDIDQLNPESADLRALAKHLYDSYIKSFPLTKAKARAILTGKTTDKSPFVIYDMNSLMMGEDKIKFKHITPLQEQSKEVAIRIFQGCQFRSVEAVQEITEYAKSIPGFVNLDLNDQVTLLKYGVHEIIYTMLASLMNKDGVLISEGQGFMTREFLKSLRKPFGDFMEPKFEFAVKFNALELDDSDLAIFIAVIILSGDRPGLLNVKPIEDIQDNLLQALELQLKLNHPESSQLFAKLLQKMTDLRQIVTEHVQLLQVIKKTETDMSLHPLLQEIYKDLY

[6] = target: T4, Peroxisome proliferator-activated receptor alpha (Homo sapiens) (UniProt Q07869); assay: Agonist activity at human PPARalpha transfected in COS-7 cells assessed maximum luciferase activity measured after 24 hrs by cell based luciferase transactivation assay relative to gemfibrozil; conditions: filed as agonist
T4 sequence (whole entry): T1 sequence (Q07869 whole entry)
Outline: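 Transient transfection of COS-7 cells with human PPARα, PPARγ or PPARδ plus luciferase reporter; constitutive Renilla luciferase also read. […] Three or more independent experiments in triplicate (N ≥ 9).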

Mesenchymal stem cells [7] = assay: Cytotoxicity against human Mesenchymal stem cells expressing human PPARdelta assessed as morphological changes at 50 uM by microscopy analysis; format: cell-based
[8] = test system: COS-7 (Chlorocebus aethiops); assay: Cytotoxicity against COS-7 cells expressing human PPARdelta assessed as morphological changes at lower concentration by microscopy analysis; conditions: monkey
Mesenchymal stem cells [9] = assay: Induction of adipogenesis differentiation in human Mesenchymal stem cells at 10 uM incubated for 21 days by […] staining-based microscopic analysis; format: functional, cell-based; conditions: time 21.0 day
Mesenchymal stem cells [10] = assay: Induction of adipogenesis differentiation in human Mesenchymal stem cells at 20 uM incubated for 21 days by […] staining-based microscopic analysis; format: functional, cell-based; conditions: time 21.0 day
Mesenchymal stem cells [11] = assay: Induction of osteogenesis differentiation in human Mesenchymal stem cells at 10 uM incubated for 21 days by Alizarin Red S staining-based microscopic analysis; format: functional, cell-based; conditions: time 21.0 day
Mesenchymal stem cells [12] = assay: Induction of osteogenesis differentiation in human Mesenchymal stem cells at 20 uM incubated for 21 days by Alizarin Red S staining-based microscopic analysis; format: functional, cell-based; conditions: time 21.0 day
Mus musculus [13] = assay: Antiosteoporotic activity against OVX-induced bone loss C57BL/6 mouse model assessed as increase in trabecular bone density at 10 mg/kg, po for 6 weeks by microcomputed tomography method relative to sham treated control; format: functional, organism-based
Outline: (§1)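 Female C57BL/6 mice ovariectomized at 12 weeks of age; sham-operated group kept ovaries intact. After recovery, daily oral gavage of compound or vehicle for 6 weeks, sacrifice at 22 weeks of age. Distal femur trabecular structure analysed by micro-computed tomography, including bone volume/total volume, compared with sham mice; GW0742 as positive control.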

Mus musculus [14] = assay: Antiosteoporotic activity against OVX-induced bone loss C57BL/6 mouse model assessed as increase in ratio of bone volume to total volume at 10 mg/kg, po for 6 weeks by microcomputed tomography method relative to sham treated control; format: functional, organism-based; outline: as §1
Mus musculus [15] = assay: Antiosteoporotic activity against OVX-induced bone loss C57BL/6 mouse model assessed as increase in microarchitectures at 10 mg/kg, po for 6 weeks by microcomputed tomography method relative to sham treated control; format: functional, organism-based; outline: as §1
[16] = Glutathione reactivity at pH 7.4 assessed as compound remaining measured after 24 hrs by LC-MS/MS method; format: physicochemical; conditions: pH 7.4, 24 h
Outline: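 Substrate incubated in triplicate with 10-fold excess glutathione in pH 7.4 phosphate buffer containing 50% methanol at 25 °C for up to 24 h. Substrate loss followed at several time points by LC-MS/MS, which also confirmed the structure of glutathione conjugates.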

[17] = Toxicity in OVX-induced bone loss C57BL/6 mouse model assessed as change in body weight at 10 mg/kg, po for 6 weeks; format: organism-based; conditions: in vivo, 1008 h
Outline: (§2)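 OVX C57BL/6 females (surgery at 12 weeks, sham controls) dosed daily by oral gavage for 6 weeks. Gross toxicity monitored during dosing as weight, behaviour, eating and other habits versus controls.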

[18] = Toxicity in OVX-induced bone loss C57BL/6 mouse model assessed as change in behaviour at 10 mg/kg, po for 6 weeks; format: organism-based; conditions: in vivo, 1008 h; outline: as §2
[19] = Toxicity in OVX-induced bone loss C57BL/6 mouse model assessed as change in eating at 10 mg/kg, po for 6 weeks; format: organism-based; conditions: in vivo, 1008 h; outline: as §2
[20] = Cytotoxicity against human HEK293T/17 cells assessed as reduction in cell viability at 10 to 100 uM measured after 72 hrs by MTT assay; format: cell-based; conditions: hek293t/17, 72 h, dose 10-100 µM
Outline: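 HEK 293T/17 cultures exposed to agent for 24 h or 72 h; viability by MTT. Controls: H2O2 (toxic positive), plain medium, vehicle at 0.1% DMSO corresponding to the 100 μM dose; doses by serial dilution in medium. Quadruplicate (N = 4), mean with SD; two-tailed P versus 0 μM. Viability <70% taken as relevant to human toxicity.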

L929 [21] = assay: Cytotoxicity against mouse L929 cells assessed as reduction in cell viability at 100 uM; format: cell-based; conditions: l929, 100 µM
L929 [22] = assay: Cytotoxicity against mouse L929 cells assessed as reduction in cell viability at 1 to 100 uM measured after 72 hrs; format: cell-based; conditions: l929, 72 h, dose 1-100 µM
[23] = test system: PPARdelta (human, expressed in COS-7 cells); assay: Cell toxicity index, ratio of CT50 to EC50 for agonist activity at human PPARdelta expressed in COS-7 cells; conditions: monkey

Cc1nc(-c2ccc(C(F)(F)F)cc2)sc1COc1ccc(/C=C/C(=O)O)cc1
Activity (Mesenchymal stem cells [1]): Active
Activity (Mesenchymal stem cells [2]): Active
EC50 [3]: 2.23 µM
EC50 [4]: 274 nM
EC50 ([5]; cos-7): Not Active
Emax [6]: 135%
Activity (Mesenchymal stem cells [7]): Toxic
Activity [8]: Non-Toxic

CN(CCOc1ccc(CC2SC(=O)NC2=O)cc1)c1ccccn1 (stereo not given)
Activity (Mesenchymal stem cells [2]): Active
Activity (Mesenchymal stem cells [9]): Active
Emax [6]: > 120%

Cc1nc(-c2ccc(C(F)(F)F)cc2)sc1CN(C)c1ccc(/C=C/C(=O)O)cc1
Activity (Mesenchymal stem cells [1]): Active
Activity (Mesenchymal stem cells [2]): inactive
Activity (Mesenchymal stem cells [9]): Active
Activity (Mesenchymal stem cells [10]): Active
Activity (Mesenchymal stem cells [11]): Active
Activity (Mesenchymal stem cells [12]): Active
EC50 [3]: 0.947 µM
EC50 [4]: 199 nM
EC50 ([5]; read-out: EC50): 24.7 µM
Emax [6]: 44%
Activity (Mus musculus [13]): Active
Activity (Mus musculus [14]): Active
Activity (Mus musculus [15]): Active
Stability [16]: Stable
Activity (Mesenchymal stem cells [7]): Toxic
Activity [17]: Toxic
Activity [18]: Toxic
Activity [19]: Toxic
Activity [8]: Non-Toxic

Cc1nc(-c2ccc(C(F)(F)F)cc2)sc1CSc1ccc(/C=C/C(=O)O)cc1
Activity (Mesenchymal stem cells [1]): Active
Activity (Mesenchymal stem cells [2]): inactive
Activity (Mesenchymal stem cells [9]): inactive
Activity (Mesenchymal stem cells [11]): Active
EC50 [3]: 17.7 µM
EC50 [4]: 535 nM
EC50 ([5]; read-out: EC50): 17 µM
Emax [6]: 338%

Cc1nc(-c2ccc(C(F)(F)F)c(F)c2)sc1CSc1ccc(/C=C/C(=O)O)cc1
Activity (Mesenchymal stem cells [1]): Active
Activity (Mesenchymal stem cells [2]): inactive
Activity (Mesenchymal stem cells [9]): inactive
Activity (Mesenchymal stem cells [10]): inactive
Activity (Mesenchymal stem cells [11]): Active
Activity (Mesenchymal stem cells [12]): Active
EC50 [3]: 0.915 µM
EC50 [4]: 134 nM
EC50 ([5]; read-out: EC50): 1.3 µM
Emax [6]: 163%
Activity (Mus musculus [14]): Active
Activity (Mus musculus [15]): Active
Stability [16]: Stable
Activity [20]: Toxic
Activity (L929 [21]): Toxic
Activity (L929 [22]): Toxic
Activity [17]: Toxic
Activity [18]: Toxic
Activity [19]: Toxic
selectivity ratio [23]: 1350

Cc1ccc(C)c(OCCCC(C)(C)C(=O)O)c1 [GEMFIBROZIL]
EC50 [3]: 11.8 µM
Emax [6]: 110%

Cc1nc(-c2ccc(C(F)(F)F)cc2)sc1CNc1ccc(/C=C/C(=O)O)cc1
Activity (Mesenchymal stem cells [1]): Active
Activity (Mesenchymal stem cells [2]): inactive
Activity (Mesenchymal stem cells [9]): Active
Activity (Mesenchymal stem cells [10]): Active
Activity (Mesenchymal stem cells [11]): Active
Activity (Mesenchymal stem cells [12]): Active
EC50 [3]: 6.01 µM
EC50 [4]: 1220 nM
Emax [6]: 377%

Cc1nc(-c2ccc(C(F)(F)F)c(F)c2)sc1COc1ccc(/C=C/C(=O)O)cc1
Activity (Mesenchymal stem cells [1]): Active
Activity (Mesenchymal stem cells [2]): inactive
Activity (Mesenchymal stem cells [9]): Active
Activity (Mesenchymal stem cells [10]): inactive
Activity (Mesenchymal stem cells [11]): Active
Activity (Mesenchymal stem cells [12]): Active
EC50 [3]: 51.3 µM
EC50 [4]: 95.9 nM
EC50 ([5]; read-out: EC50): 13.2 µM
Emax [6]: 346%
Activity (Mus musculus [13]): Active
Activity (Mus musculus [14]): Active
Stability [16]: Stable
Activity [17]: Toxic
Activity [18]: Toxic
Activity [19]: Toxic

— ChEMBL document CHEMBL5032493, “Synthesis and Evaluation of PPARδ Agonists That Promote Osteogenesis in a Human Mesenchymal Stem Cell Culture and in a Mouse Model of Human Osteoporosis” (J Med Chem, 2021)
